Test results from ChEMBL document CHEMBL1177842, “New 6-amino-[1,2,4]triazolo[3,4-b][1,3,4]thiadiazines and [1,2,4]triazolo[3,4-b] [1,3,4]thiadiazin-6-ones: synthesis, characterization and antibacterial activity evaluation” (2010).
≈ marks a conversion by molar mass, not a printed value. Calls of active or inactive are those of the source. The rule behind the calls is not given here.

How the values were obtained:
Format in all cases: functional
[1] = tested on: Pseudomonas aeruginosa; experiment: Antibacterial activity against Pseudomonas aeruginosa ATCC 9027 after 24 hrs by broth microdilution technique
Summary of the method: (§1)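 MIC by broth microdilution following NCCLS recommendations. Strains were grown in Mueller-Hinton broth and the inoculum was 5 × 10^5 cfu in 1 mL. Compounds were dissolved in DMSO and serially diluted in tubes to final concentrations of 1024 down to 2 µg/mL. 24 h old inoculum was added. After 35 °C for 24 h, the MIC was the lowest concentration inhibiting visible growth. Tetracycline and ampicillin served as standards.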

[2] = tested on: Enterobacter cloacae; experiment: Antibacterial activity against Enterobacter cloacae ATCC 49141 after 24 hrs by broth microdilution technique; summary of the method: as §1
[3] = tested on: Bacillus cereus; experiment: Antibacterial activity against Bacillus cereus ATCC 13061 after 24 hrs by broth microdilution technique; summary of the method: as §1
[4] = tested on: Staphylococcus aureus; experiment: Antibacterial activity against Staphylococcus aureus ATCC 25923 after 24 hrs by broth microdilution technique; details: ATCC 25923, 24 h; summary of the method: as §1
[5] = tested on: Escherichia coli; experiment: Antibacterial activity against Escherichia coli ATCC 25922 after 24 hrs by broth microdilution technique; details: ATCC 25922, 24 h; summary of the method: as §1
[6] = tested on: Enterococcus faecalis; experiment: Antibacterial activity against Enterococcus faecalis ATCC 29212 after 24 hrs by broth microdilution technique; details: ATCC 29212, 24 h; summary of the method: as §1
[7] = tested on: Acinetobacter baumannii; experiment: Antibacterial activity against Acinetobacter baumannii ATCC 19606 after 24 hrs by broth microdilution technique; summary of the method: as §1
[8] = tested on: Citrobacter freundii; experiment: Antibacterial activity against Citrobacter freundii […] after 24 hrs by broth microdilution technique; summary of the method: as §1
[9] = tested on: Staphylococcus epidermidis; experiment: Antibacterial activity against Staphylococcus epidermidis ATCC 14990 after 24 hrs by broth microdilution technique; details: ATCC 14990, 24 h; summary of the method: as §1

MIC ([1]; ATCC 9027, 24 h) [µg/mL] | MIC ([2]; ATCC 49141, 24 h) [µg/mL] | MIC ([3]; ATCC 13061, 24 h) [µg/mL] | MIC [4] [µg/mL] | MIC [5] [µg/mL] | MIC [6] [µg/mL] | MIC ([7]; ATCC 19606, 24 h) [µg/mL] | MIC [8] [µg/mL] | MIC [9] [µg/mL] | MIC [1] | MIC [3] | MIC [7] | Compound | MIC [2]
128 (≈ 315 µM) | 512 (≈ 1260 µM) | 1020 (≈ 2520 µM) | 256 (≈ 629 µM) | 128 (≈ 315 µM) | 512 (≈ 1260 µM) | 256 (≈ 629 µM) | 512 (≈ 1260 µM) | 256 (≈ 629 µM) | – | – | – | O=C1CSc2nnc(-c3ccc(S(=O)(=O)c4ccc(Cl)cc4)cc3)n2N1 | –
512 (≈ 1540 µM) | 512 (≈ 1540 µM) | 1020 (≈ 3080 µM) | 512 (≈ 1540 µM) | 512 (≈ 1540 µM) | 1020 (≈ 3080 µM) | 512 (≈ 1540 µM) | 512 (≈ 1540 µM) | 128 (≈ 385 µM) | – | – | – | Nn1c(-c2ccc(S(=O)(=O)c3ccccc3)cc2)n[nH]c1=S | –
256 (≈ 656 µM) | 1020 (≈ 2620 µM) | 1020 (≈ 2620 µM) | 256 (≈ 656 µM) | 64 (≈ 164 µM) | 512 (≈ 1310 µM) | 1020 (≈ 2620 µM) | 512 (≈ 1310 µM) | 128 (≈ 328 µM) | – | – | – | Nn1c(SCC(=O)O)nnc1-c1ccc(S(=O)(=O)c2ccccc2)cc1 | –
32 (≈ 64 µM) | 512 (≈ 1020 µM) | 1020 (≈ 2050 µM) | 128 (≈ 256 µM) | 128 (≈ 256 µM) | 1020 (≈ 2050 µM) | 1020 (≈ 2050 µM) | 512 (≈ 1020 µM) | 256 (≈ 512 µM) | – | – | – | Nn1c(SCC(=O)Nc2ccccc2)nnc1-c1ccc(S(=O)(=O)c2ccc(Cl)cc2)cc1 | –
256 (≈ 545 µM) | 1020 (≈ 2180 µM) | 1020 (≈ 2180 µM) | 512 (≈ 1090 µM) | 64 (≈ 136 µM) | 512 (≈ 1090 µM) | 1020 (≈ 2180 µM) | 512 (≈ 1090 µM) | 512 (≈ 1090 µM) | – | – | – | Nn1c(SCC(=O)O)nnc1-c1ccc(S(=O)(=O)c2ccc(Br)cc2)cc1 | –
128 (≈ 284 µM) | 512 (≈ 1130 µM) | 1020 (≈ 2270 µM) | 1020 (≈ 2270 µM) | 128 (≈ 284 µM) | 1020 (≈ 2270 µM) | 256 (≈ 567 µM) | 512 (≈ 1130 µM) | 1020 (≈ 2270 µM) | – | – | – | O=C1CSc2nnc(-c3ccc(S(=O)(=O)c4ccc(Br)cc4)cc3)n2N1 | –
64 (≈ 138 µM) | 512 (≈ 1100 µM) | 1020 (≈ 2200 µM) | 64 (≈ 138 µM) | 512 (≈ 1100 µM) | 1020 (≈ 2200 µM) | 1020 (≈ 2200 µM) | 512 (≈ 1100 µM) | 512 (≈ 1100 µM) | – | – | – | O=c1[nH]n2c(-c3ccc(S(=O)(=O)c4ccc(Br)cc4)cc3)nnc2sc1=O | –
128 (≈ 267 µM) | 512 (≈ 1070 µM) | 1020 (≈ 2140 µM) | 1020 (≈ 2140 µM) | 512 (≈ 1070 µM) | 1020 (≈ 2140 µM) | 1020 (≈ 2140 µM) | 512 (≈ 1070 µM) | 1020 (≈ 2140 µM) | – | – | – | CCOC(=O)C1Sc2nnc(-c3ccc(S(=O)(=O)c4ccc(Cl)cc4)cc3)n2NC1=O (configuration not stated) | –
128 (≈ 235 µM) | 256 (≈ 470 µM) | 512 (≈ 940 µM) | 64 (≈ 118 µM) | 256 (≈ 470 µM) | 1020 (≈ 1880 µM) | 1020 (≈ 1880 µM) | 1020 (≈ 1880 µM) | 256 (≈ 470 µM) | – | – | – | Nn1c(SCC(=O)Nc2ccccc2)nnc1-c1ccc(S(=O)(=O)c2ccc(Br)cc2)cc1 | –
256 (≈ 603 µM) | 1020 (≈ 2410 µM) | 1020 (≈ 2410 µM) | 128 (≈ 301 µM) | 64 (≈ 151 µM) | 256 (≈ 603 µM) | 1020 (≈ 2410 µM) | 512 (≈ 1210 µM) | 256 (≈ 603 µM) | – | – | – | Nn1c(SCC(=O)O)nnc1-c1ccc(S(=O)(=O)c2ccc(Cl)cc2)cc1 | –
256 (≈ 486 µM) | 512 (≈ 973 µM) | 512 (≈ 973 µM) | 1020 (≈ 1950 µM) | 256 (≈ 486 µM) | 1020 (≈ 1950 µM) | 512 (≈ 973 µM) | 512 (≈ 973 µM) | 1020 (≈ 1950 µM) | – | – | – | O=S(=O)(c1ccc(Br)cc1)c1ccc(-c2nnc3n2N=C(Nc2ccccc2)CS3)cc1 | –
64 (≈ 133 µM) | 1020 (≈ 2120 µM) | 1020 (≈ 2120 µM) | 256 (≈ 531 µM) | 128 (≈ 266 µM) | 1020 (≈ 2120 µM) | 512 (≈ 1060 µM) | 128 (≈ 266 µM) | 1020 (≈ 2120 µM) | – | – | – | O=S(=O)(c1ccc(Cl)cc1)c1ccc(-c2nnc3n2N=C(Nc2ccccc2)CS3)cc1 | –
128 (≈ 344 µM) | 512 (≈ 1370 µM) | 1020 (≈ 2750 µM) | 512 (≈ 1370 µM) | 128 (≈ 344 µM) | 1020 (≈ 2750 µM) | 256 (≈ 687 µM) | 512 (≈ 1370 µM) | 32 (≈ 85.9 µM) | – | – | – | O=C1CSc2nnc(-c3ccc(S(=O)(=O)c4ccccc4)cc3)n2N1 | –
– | – | – | < 2 | – | < 2 | – | 2 (≈ 5.72 µM) | < 2 | inactive | inactive | inactive | CC1(C)S[C@@H]2[C@H](NC(=O)[C@H](N)c3ccccc3)C(=O)N2[C@H]1C(=O)O [AMPICILLIN] | inactive
128 (≈ 349 µM) | 512 (≈ 1400 µM) | 1020 (≈ 2790 µM) | 512 (≈ 1400 µM) | 1020 (≈ 2790 µM) | 1020 (≈ 2790 µM) | 128 (≈ 349 µM) | 512 (≈ 1400 µM) | 512 (≈ 1400 µM) | – | – | – | Nn1c(-c2ccc(S(=O)(=O)c3ccc(Cl)cc3)cc2)n[nH]c1=S | –
512 (≈ 1240 µM) | 512 (≈ 1240 µM) | 1020 (≈ 2490 µM) | 512 (≈ 1240 µM) | 1020 (≈ 2490 µM) | 1020 (≈ 2490 µM) | 128 (≈ 311 µM) | 512 (≈ 1240 µM) | 512 (≈ 1240 µM) | – | – | – | Nn1c(S)nnc1-c1ccc(S(=O)(=O)c2ccc(Br)cc2)cc1 | –

Compound | MIC ([1]; ATCC 9027, 24 h) [µg/mL] | MIC ([2]; ATCC 49141, 24 h) [µg/mL] | MIC ([3]; ATCC 13061, 24 h) [µg/mL] | MIC [4] [µg/mL] | MIC [5] [µg/mL] | MIC [6] [µg/mL] | MIC ([7]; ATCC 19606, 24 h) [µg/mL] | MIC [8] [µg/mL] | MIC [9] [µg/mL] | MIC [1] | MIC [3] | MIC [7] | MIC [2]
CN(C)[C@@H]1C(O)=C(C(N)=O)C(=O)[C@@]2(O)C(O)=C3C(=O)c4c(O)cccc4[C@@](C)(O)[C@H]3C[C@@H]12 [TETRACYCLINE] | 16 (≈ 36 µM) | – | < 2 | < 2 | 2 (≈ 4.5 µM) | 32 (≈ 72 µM) | 2 (≈ 4.5 µM) | 2 (≈ 4.5 µM) | 32 (≈ 72 µM) | – | – | – | inactive
